Legend:
PC-3 = assay: Growth inhibition of human PC3 cells at 10 uM after 72 hrs by […] assay relative to control; assay type: functional; conditions: PC-3, 72 h, read-out: GI
Procedure, shortened: (§1)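 HT29, MCF7 and PC-3 cells were grown in RPMI, plated, and treated 24 h later with compound in DMSO at 10^-5 M (DMSO controls, 1% final). After 72 h exposure, MTS reagent was added for 3 h at 37 °C and absorbance read at 490 nm. Proliferation inhibition = [1 − OD treated/OD control] × 100, triplicate experiments.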

HT-29 = assay: Growth inhibition of human HT-29 cells at 10 uM after 72 hrs by […] assay relative to control; assay type: functional; conditions: HT-29, 72 h, read-out: GI; procedure, shortened: as §1
[1] = Growth inhibition of African green monkey Vero cells at 10 uM after 72 hrs by […] assay relative to control; assay type: cell-based; conditions: chlorocebus sabaeus, read-out: GI
Procedure, shortened: (§2)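 KB and Vero cells were grown in D-MEM with 10% FCS and antibiotics under 5% CO2, plated, then dosed 24 h later at 10^-5 M from DMSO (controls 1% DMSO). After 72 h, MTS was added for 3 h at 37 °C and A490 read. Inhibition = (1 − OD treated/OD control) × 100, in triplicate.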

MCF7 = assay: Growth inhibition of human MCF7 cells at 10 uM after 72 hrs by […] assay relative to control; assay type: functional; conditions: MCF7, 72 h, read-out: GI; procedure, shortened: as §1
KB = assay: Growth inhibition of human KB cells at 10 uM after 72 hrs by […] relative to control; assay type: functional; conditions: read-out: GI; procedure, shortened: as §2

COc1ccccc1C(=O)Nc1cccc(-c2ncnc3[nH]cnc23)c1
< 10%: inhibition of growth at 10 µM (PC-3) | inhibition of growth at 10 µM (HT-29) | inhibition at 72 h, 10 µM [1] | inhibition of growth at 10 µM (MCF7) | inhibition of growth at 10 µM (KB)

COc1ncccc1C(=O)Nc1cccc(-c2nc3c(Nc4ccccc4)ncnc3[nH]2)c1
< 10%: inhibition of growth at 10 µM (PC-3) | inhibition of growth at 10 µM (HT-29) | inhibition at 72 h, 10 µM [1] | inhibition of growth at 10 µM (MCF7) | inhibition of growth at 10 µM (KB)

Cc1cc(C(=O)Nc2cccc(-c3ncnc4[nH]cnc34)c2)ccc1Br
< 10%: inhibition of growth at 10 µM (PC-3) | inhibition of growth at 10 µM (HT-29) | inhibition at 72 h, 10 µM [1] | inhibition of growth at 10 µM (MCF7) | inhibition of growth at 10 µM (KB)

COc1ncccc1C(=O)Nc1ccc(Nc2ncnc3[nH]cnc23)cc1
< 10%: inhibition of growth at 10 µM (PC-3) | inhibition of growth at 10 µM (HT-29) | inhibition at 72 h, 10 µM [1] | inhibition of growth at 10 µM (MCF7) | inhibition of growth at 10 µM (KB)

COc1ncccc1C(=O)Nc1cccc(-c2nc3c(Nc4cccc(C(F)(F)F)c4)ncnc3[nH]2)c1
< 10%: inhibition of growth at 10 µM (PC-3) | inhibition of growth at 10 µM (HT-29) | inhibition at 72 h, 10 µM [1] | inhibition of growth at 10 µM (MCF7) | inhibition of growth at 10 µM (KB)

O=C(Nc1ccc(Nc2ncnc3[nH]cnc23)c(F)c1)c1cccn(-c2cccc(F)c2)c1=O
< 10%: inhibition of growth at 10 µM (PC-3) | inhibition of growth at 10 µM (HT-29) | inhibition at 72 h, 10 µM [1] | inhibition of growth at 10 µM (MCF7) | inhibition of growth at 10 µM (KB)

COc1ccccc1C(=O)Nc1cccc(-c2nc3c(Nc4ccccc4)ncnc3[nH]2)c1
< 10%: inhibition of growth at 10 µM (PC-3) | inhibition of growth at 10 µM (HT-29) | inhibition at 72 h, 10 µM [1] | inhibition of growth at 10 µM (MCF7) | inhibition of growth at 10 µM (KB)

O=C(Nc1ccc(Nc2ncnc3[nH]cnc23)c(F)c1)c1cccn(-c2ccc(F)cc2)c1=O
< 10%: inhibition of growth at 10 µM (PC-3) | inhibition of growth at 10 µM (HT-29) | inhibition at 72 h, 10 µM [1] | inhibition of growth at 10 µM (MCF7) | inhibition of growth at 10 µM (KB)

O=C(Nc1ccc(Oc2ncnc3[nH]cnc23)c(F)c1)c1ccccc1F
< 10%: inhibition of growth at 10 µM (PC-3) | inhibition of growth at 10 µM (HT-29) | inhibition at 72 h, 10 µM [1] | inhibition of growth at 10 µM (MCF7) | inhibition of growth at 10 µM (KB)

COc1ncccc1C(=O)Nc1cccc(-c2nc3c(Nc4cccc(F)c4)ncnc3[nH]2)c1
< 10%: inhibition of growth at 10 µM (PC-3) | inhibition of growth at 10 µM (HT-29) | inhibition at 72 h, 10 µM [1] | inhibition of growth at 10 µM (MCF7) | inhibition of growth at 10 µM (KB)

COc1ccccc1C(=O)Nc1cccc(-c2nc3c(Nc4ccc(F)cc4)ncnc3[nH]2)c1
< 10%: inhibition of growth at 10 µM (PC-3) | inhibition of growth at 10 µM (HT-29) | inhibition at 72 h, 10 µM [1] | inhibition of growth at 10 µM (MCF7) | inhibition of growth at 10 µM (KB)

O=C(Nc1ccc(Nc2ncnc3[nH]cnc23)c(F)c1)c1cccn(-c2ccc(C(F)(F)F)cc2)c1=O
< 10%: inhibition of growth at 10 µM (PC-3) | inhibition of growth at 10 µM (HT-29) | inhibition at 72 h, 10 µM [1] | inhibition of growth at 10 µM (MCF7) | inhibition of growth at 10 µM (KB)

O=C(Nc1cccc(-c2nc3c(Nc4cccc(C(F)(F)F)c4)ncnc3[nH]2)c1)c1ccccc1F
< 10%: inhibition of growth at 10 µM (PC-3) | inhibition of growth at 10 µM (HT-29) | inhibition at 72 h, 10 µM [1] | inhibition of growth at 10 µM (MCF7) | inhibition of growth at 10 µM (KB)

O=C(Nc1cccc(-c2ncnc3[nH]cnc23)c1)c1cccn(-c2cccc(C(F)(F)F)c2)c1=O
< 10%: inhibition of growth at 10 µM (PC-3) | inhibition of growth at 10 µM (HT-29) | inhibition at 72 h, 10 µM [1] | inhibition of growth at 10 µM (MCF7) | inhibition of growth at 10 µM (KB)

O=C(Nc1ccc(Nc2ncnc3[nH]cnc23)c(F)c1)c1cccnc1F
< 10%: inhibition of growth at 10 µM (PC-3) | inhibition of growth at 10 µM (HT-29) | inhibition at 72 h, 10 µM [1] | inhibition of growth at 10 µM (MCF7) | inhibition of growth at 10 µM (KB)

Cc1cc(C(=O)Nc2cccc(-c3nc4c(Nc5ccc(F)cc5)ncnc4[nH]3)c2)ccc1Br
< 10%: inhibition of growth at 10 µM (PC-3) | inhibition of growth at 10 µM (HT-29) | inhibition at 72 h, 10 µM [1] | inhibition of growth at 10 µM (MCF7) | inhibition of growth at 10 µM (KB)

COc1ncccc1C(=O)Nc1cccc(-c2ncnc3[nH]cnc23)c1
< 10%: inhibition of growth at 10 µM (PC-3) | inhibition of growth at 10 µM (HT-29) | inhibition at 72 h, 10 µM [1] | inhibition of growth at 10 µM (MCF7) | inhibition of growth at 10 µM (KB)

O=C(Nc1cccc(-c2nc3c(Nc4ccc(F)cc4)ncnc3[nH]2)c1)c1ccccc1F
< 10%: inhibition of growth at 10 µM (PC-3) | inhibition of growth at 10 µM (HT-29) | inhibition at 72 h, 10 µM [1] | inhibition of growth at 10 µM (MCF7) | inhibition of growth at 10 µM (KB)

O=C(Nc1ccc(Nc2ncnc3[nH]cnc23)cc1)c1cccn(-c2cccc(F)c2)c1=O
< 10%: inhibition of growth at 10 µM (PC-3) | inhibition of growth at 10 µM (HT-29) | inhibition at 72 h, 10 µM [1] | inhibition of growth at 10 µM (MCF7) | inhibition of growth at 10 µM (KB)

Cc1cc(C(=O)Nc2cccc(-c3nc4c(Nc5cccc(C(F)(F)F)c5)ncnc4[nH]3)c2)ccc1Br
< 10%: inhibition of growth at 10 µM (PC-3) | inhibition of growth at 10 µM (HT-29) | inhibition at 72 h, 10 µM [1] | inhibition of growth at 10 µM (MCF7) | inhibition of growth at 10 µM (KB)

COc1cc2c(Nc3ccc(Br)cc3F)ncnc2cc1OCC1CCN(C)CC1 [VANDETANIB]
< 10%: inhibition of growth at 10 µM (PC-3) | inhibition of growth at 10 µM (HT-29) | inhibition at 72 h, 10 µM [1] | inhibition of growth at 10 µM (MCF7) | inhibition of growth at 10 µM (KB)

O=C(Nc1cccc(-c2ncnc3[nH]cnc23)c1)c1cccn(-c2ccc(F)cc2)c1=O
< 10%: inhibition of growth at 10 µM (PC-3) | inhibition of growth at 10 µM (HT-29) | inhibition at 72 h, 10 µM [1] | inhibition of growth at 10 µM (MCF7) | inhibition of growth at 10 µM (KB)

COc1ncccc1C(=O)Nc1cccc(-c2nc3c(Nc4ccc(F)cc4)ncnc3[nH]2)c1
< 10%: inhibition of growth at 10 µM (PC-3) | inhibition of growth at 10 µM (HT-29) | inhibition at 72 h, 10 µM [1] | inhibition of growth at 10 µM (MCF7) | inhibition of growth at 10 µM (KB)

COc1ccccc1C(=O)Nc1cccc(-c2nc3c(Nc4cccc(F)c4)ncnc3[nH]2)c1
< 10%: inhibition of growth at 10 µM (PC-3) | inhibition of growth at 10 µM (HT-29) | inhibition at 72 h, 10 µM [1] | inhibition of growth at 10 µM (MCF7) | inhibition of growth at 10 µM (KB)

O=C(Nc1ccc(Nc2ncnc3[nH]cnc23)cc1)c1cccnc1F
< 10%: inhibition of growth at 10 µM (PC-3) | inhibition of growth at 10 µM (HT-29) | inhibition at 72 h, 10 µM [1] | inhibition of growth at 10 µM (MCF7) | inhibition of growth at 10 µM (KB)

O=C(Nc1cccc(-c2ncnc3[nH]cnc23)c1)c1cccn(-c2cccc(F)c2)c1=O
< 10%: inhibition of growth at 10 µM (PC-3) | inhibition of growth at 10 µM (HT-29) | inhibition at 72 h, 10 µM [1] | inhibition of growth at 10 µM (MCF7) | inhibition of growth at 10 µM (KB)

COc1ccccc1C(=O)Nc1ccc(Nc2ncnc3[nH]cnc23)c(F)c1
< 10%: inhibition of growth at 10 µM (PC-3) | inhibition of growth at 10 µM (HT-29) | inhibition at 72 h, 10 µM [1] | inhibition of growth at 10 µM (MCF7) | inhibition of growth at 10 µM (KB)

O=C(Nc1cccc(-c2ncnc3[nH]cnc23)c1)c1cccnc1F
< 10%: inhibition of growth at 10 µM (PC-3) | inhibition of growth at 10 µM (HT-29) | inhibition at 72 h, 10 µM [1] | inhibition of growth at 10 µM (MCF7) | inhibition of growth at 10 µM (KB)

Cc1cc(C(=O)Nc2ccc(Nc3ncnc4[nH]cnc34)c(F)c2)ccc1Br
< 10%: inhibition of growth at 10 µM (PC-3) | inhibition of growth at 10 µM (HT-29) | inhibition at 72 h, 10 µM [1] | inhibition of growth at 10 µM (MCF7) | inhibition of growth at 10 µM (KB)

O=C(Nc1ccc(Nc2ncnc3[nH]cnc23)cc1)c1ccccc1F
< 10%: inhibition of growth at 10 µM (PC-3) | inhibition of growth at 10 µM (HT-29) | inhibition at 72 h, 10 µM [1] | inhibition of growth at 10 µM (MCF7) | inhibition of growth at 10 µM (KB)

O=C(Nc1ccc(Nc2ncnc3[nH]cnc23)c(F)c1)c1cccn(-c2cccc(C(F)(F)F)c2)c1=O
< 10%: inhibition of growth at 10 µM (PC-3) | inhibition of growth at 10 µM (HT-29) | inhibition at 72 h, 10 µM [1] | inhibition of growth at 10 µM (MCF7) | inhibition of growth at 10 µM (KB)

Cc1cc(C(=O)Nc2cccc(-c3nc4c(Nc5cccc(F)c5)ncnc4[nH]3)c2)ccc1Br
< 10%: inhibition of growth at 10 µM (PC-3) | inhibition of growth at 10 µM (HT-29) | inhibition at 72 h, 10 µM [1] | inhibition of growth at 10 µM (MCF7) | inhibition of growth at 10 µM (KB)

COc1ccccc1C(=O)Nc1cccc(-c2nc3c(Nc4cccc(C(F)(F)F)c4)ncnc3[nH]2)c1
< 10%: inhibition of growth at 10 µM (PC-3) | inhibition of growth at 10 µM (HT-29) | inhibition at 72 h, 10 µM [1] | inhibition of growth at 10 µM (MCF7) | inhibition of growth at 10 µM (KB)

COc1ncccc1C(=O)Nc1ccc(Nc2ncnc3[nH]cnc23)c(F)c1
< 10%: inhibition of growth at 10 µM (PC-3) | inhibition of growth at 10 µM (HT-29) | inhibition at 72 h, 10 µM [1] | inhibition of growth at 10 µM (MCF7) | inhibition of growth at 10 µM (KB)

O=C(Nc1ccc(Nc2ncnc3[nH]cnc23)c(F)c1)c1ccccc1F
< 10%: inhibition of growth at 10 µM (PC-3) | inhibition of growth at 10 µM (HT-29) | inhibition at 72 h, 10 µM [1] | inhibition of growth at 10 µM (MCF7) | inhibition of growth at 10 µM (KB)

O=C(Nc1cccc(-c2ncnc3[nH]cnc23)c1)c1cccn(-c2ccc(C(F)(F)F)cc2)c1=O
< 10%: inhibition of growth at 10 µM (PC-3) | inhibition of growth at 10 µM (HT-29) | inhibition at 72 h, 10 µM [1] | inhibition of growth at 10 µM (MCF7) | inhibition of growth at 10 µM (KB)

From ChEMBL document CHEMBL2346606, “Inhibitors of the TAM subfamily of tyrosine kinases: synthesis and biological evaluation” (Eur J Med Chem, 2013)
